Source: ChEMBL document CHEMBL1137287, “Peptidyl-urea based inhibitors of soluble epoxide hydrolases” (Bioorg Med Chem Lett, 2006)

What was measured:
[1] = Plasma concentration in dog at 0.3 mg/kg, po after 30 min; assay type: ADME, organism-based, Canis lupus familiaris; design: dose 0.3 mg/kg, route oral
Procedure, shortened: (§1)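 Dogs given oral dose of 0.3 mg/kg per inhibitor, three different inhibitors per dog per experiment, formulated at 6 mg/mL in triglycerides (tristearate, 6 mL). AUC estimated from plasma concentration (nM) versus time (min) plot.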

[2] = Solubility in sodium phosphate buffer at pH 7.4; assay type: physicochemical
Procedure, shortened: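 Solubility measured in sodium phosphate buffer, 100 mM, pH 7.4, following a previously described procedure.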

[3] = biological target: T1, Bifunctional epoxide hydrolase 2 (Homo sapiens, UniProt P34913); assay: Inhibition of human recombinant soluble Epoxide hydrolase
T1 sequence (P34913 whole entry): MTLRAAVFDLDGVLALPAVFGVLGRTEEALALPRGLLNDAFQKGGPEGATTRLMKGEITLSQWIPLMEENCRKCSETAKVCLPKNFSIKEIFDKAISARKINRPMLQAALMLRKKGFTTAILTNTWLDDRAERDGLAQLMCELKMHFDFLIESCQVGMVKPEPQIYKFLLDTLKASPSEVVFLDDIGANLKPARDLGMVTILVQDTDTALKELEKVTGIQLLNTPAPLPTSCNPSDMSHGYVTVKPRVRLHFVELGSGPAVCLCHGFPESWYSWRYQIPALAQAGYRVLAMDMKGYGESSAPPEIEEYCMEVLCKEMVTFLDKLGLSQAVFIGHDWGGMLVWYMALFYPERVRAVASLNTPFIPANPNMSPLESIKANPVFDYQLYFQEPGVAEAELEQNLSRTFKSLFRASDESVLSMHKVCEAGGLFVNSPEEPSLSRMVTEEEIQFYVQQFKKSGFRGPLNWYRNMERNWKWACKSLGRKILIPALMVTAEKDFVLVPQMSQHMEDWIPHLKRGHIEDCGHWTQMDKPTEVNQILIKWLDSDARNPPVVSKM

[4] = Plasma concentration in dog at 0.3 mg/kg, po after 60 min; assay type: ADME, organism-based, Canis lupus familiaris; design: dose 0.3 mg/kg, route oral; procedure, shortened: as §1
[5] = Plasma concentration in dog at 0.3 mg/kg, po after 15 min; assay type: ADME, organism-based, Canis lupus familiaris; design: dose 0.3 mg/kg, route oral; procedure, shortened: as §1
[6] = AUC in dog at 0.3 mg/kg, po; assay type: ADME, organism-based, Canis lupus familiaris; design: dose 0.3 mg/kg, route oral; settings: plasma; procedure, shortened: as §1
[7] = biological target: T2, Bifunctional epoxide hydrolase 2 (Mus musculus, UniProt P34914); assay: Inhibition of mouse recombinant soluble Epoxide hydrolase
T2 sequence (P34914 whole entry): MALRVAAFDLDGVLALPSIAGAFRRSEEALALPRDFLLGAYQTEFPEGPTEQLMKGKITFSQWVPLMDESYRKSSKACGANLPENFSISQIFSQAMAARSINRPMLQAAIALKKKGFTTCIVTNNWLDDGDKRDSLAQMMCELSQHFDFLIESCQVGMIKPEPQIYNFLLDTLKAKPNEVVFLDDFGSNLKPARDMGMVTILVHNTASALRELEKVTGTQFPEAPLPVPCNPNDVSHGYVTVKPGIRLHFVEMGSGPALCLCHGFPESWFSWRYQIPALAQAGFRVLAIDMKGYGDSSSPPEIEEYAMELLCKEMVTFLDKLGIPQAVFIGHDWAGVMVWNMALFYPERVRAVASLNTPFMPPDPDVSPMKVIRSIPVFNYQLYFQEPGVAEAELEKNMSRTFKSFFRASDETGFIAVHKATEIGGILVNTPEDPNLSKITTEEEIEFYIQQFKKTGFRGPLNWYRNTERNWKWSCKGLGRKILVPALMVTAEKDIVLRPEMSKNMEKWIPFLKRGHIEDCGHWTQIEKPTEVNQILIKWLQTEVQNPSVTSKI

[8] = Plasma concentration in dog at 0.3 mg/kg, po after 360 min; assay type: ADME, organism-based, Canis lupus familiaris; design: dose 0.3 mg/kg, route oral; procedure, shortened: as §1
[9] = Plasma concentration in dog at 0.3 mg/kg, po after 300 min; assay type: ADME, organism-based, Canis lupus familiaris; design: dose 0.3 mg/kg, route oral; procedure, shortened: as §1
[10] = Plasma concentration in dog at 0.3 mg/kg, po after 120 min; assay type: ADME, organism-based, Canis lupus familiaris; design: dose 0.3 mg/kg, route oral; procedure, shortened: as §1
[11] = Plasma concentration in dog at 0.3 mg/kg, po after 180 min; assay type: ADME, organism-based, Canis lupus familiaris; design: dose 0.3 mg/kg, route oral; procedure, shortened: as §1
[12] = Plasma concentration in dog at 0.3 mg/kg, po after 240 min; assay type: ADME, organism-based, Canis lupus familiaris; design: dose 0.3 mg/kg, route oral; procedure, shortened: as §1
[13] = Plasma concentration in dog at 0.3 mg/kg, po after 480 min; assay type: ADME, organism-based, Canis lupus familiaris; design: dose 0.3 mg/kg, route oral; procedure, shortened: as §1

| Structure (SMILES) | solubility [2] [µM] | IC50 [3] [µM] | IC50 [7] [µM] | further results |
| --- | --- | --- | --- | --- |
| O=C(CCCCCNC(=O)NC12CC3CC(CC(C3)C1)C2)N[C@@H](Cc1ccccc1)C(=O)N[C@@H](Cc1c[nH]c2ccccc12)C(=O)O | > 500 |  |  | concentration at 0.5 h [1]: 0.82 nM; Ki [3]: 0.015 µM; concentration at 1 h [4]: 0.33 nM; concentration at 0.25 h [5]: 0.62 nM; AUC [6]: < 1.67 nM·h |
| O=C(CNC(=O)NC1CCCCC1)N[C@@H](Cc1ccccc1)C(=O)O | > 500 | > 100 | 18 |  |
| NC(N)=NCCC[C@H](NC(=O)CNC(=O)NC1CCCCC1)C(=O)O | > 500 | > 100 | > 100 |  |
| O=C(CNC(=O)NC1CCCCC1)N[C@@H](Cc1cnc[nH]1)C(=O)O | > 500 | > 100 | 36 |  |
| CC(C)[C@H](NC(=O)CCCNC(=O)NC1CCCCC1)C(=O)O | > 500 | 17 | 1.4 |  |
| O=C(O)CCCCCCCCCCCNC(=O)NC12CC3CC(CC(C3)C1)C2 |  |  |  | concentration at 6 h [8]: 1.17 nM; concentration at 5 h [9]: 1.61 nM; concentration at 0.5 h [1]: 20.4 nM; concentration at 2 h [10]: 26.3 nM; concentration at 3 h [11]: 13.4 nM; concentration at 1 h [4]: 30.7 nM; concentration at 4 h [12]: 6.12 nM; concentration at 0.25 h [5]: 6.97 nM; concentration at 8 h [13]: 0.86 nM |
| O=C(CCCNC(=O)NC1CCCCC1)N[C@@H](Cc1ccccc1)C(=O)O | > 500 | 21 | 1.6 |  |
| O=C(O)CC[C@H](NC(=O)CCCCCNC(=O)NC1CCCCC1)C(=O)O | > 500 | > 100 | 51 |  |
| N=C(N)NCCC[C@H](NC(=O)CCCNC(=O)NC1CCCCC1)C(=O)O | > 500 | 25 | 1 |  |
| O=C(O)CC[C@H](NC(=O)CCCNC(=O)NC1CCCCC1)C(=O)O | > 500 | 24 | 1.7 |  |
| CC(C)[C@H](NC(=O)CNC(=O)NC1CCCCC1)C(=O)O | > 500 | > 100 | > 100 |  |
